≈ marks a conversion by molar mass, not a printed value. Calls of active or inactive are those of the source. No cut-off for these calls is given here.
Key:
[1] = Inhibition of tau40 protein aggregation by orthogonal sedimentation based SDS-PAGE relative to control; set-up: concentration or dose not given beside the values; details: concentration not given here
[2] = Aqueous solubility in sodium acetate buffer at pH 7.0 by turbidimetric measurements; type: physicochemical
Outline: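 Compounds were serially diluted 2.5-fold in DMSO, then diluted 100-fold into 100 mM NaOAc pH 7.0 (final 200 µM down to 0.03 µM, 1% DMSO). Plates were agitated for 2.5 h and absorbance was read at 550–700 nm with the DMSO blank subtracted. The solubility limit was taken as the concentration before the one where mean absorbance exceeded 0.03 AU.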

Homo sapiens = species on record: Homo sapiens; experiment: Inhibition of human full length tau40 protein-mediated bovine brain tubulin assembly at 62.5 uM by MT assembly assay
Outline: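 Wild-type full-length human tau40 (2N4R, 25 µM) was preincubated with compound at 62.5 µM in RAB pH 6.9 for 120 min at room temperature. Bovine brain tubulin and GTP were then added, giving final concentrations of 30 µM tubulin, 20 µM tau, 50 µM compound and 2 mM GTP. Absorbance at 340 nm was read every minute for 45 min at 37 °C.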

Brain = experiment: Drug level in brain of B6C3F1 mouse at 5 mg/kg, ip by LC-MS/MS analysis; type: ADME, organism-based; set-up: dose 5 mg/kg, route intraperitoneal; details: in vivo
Outline: (§1)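 Three female B6C3F1 mice per compound were given 5 mg/kg i.p. Brain and plasma were sampled at a single 1 h time point. Brain was homogenized 1:2 w/v in 10 mM ammonium acetate pH 5.7, and plasma was collected in EDTA. Samples were extracted with acetonitrile and quantified by LC-MS/MS MRM against spiked calibration curves. B/P was taken as the brain/plasma ratio.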

[3] = Inhibition of heparin-induced K18PL tau protein aggregation assessed as thioflavin T binding by fluorescence assay relative to control; details: concentration not given here
HEK293 = experiment: Cytotoxicity against HEK293 cells up to 100 uM after 72 hrs by alamar blue assay; type: cell-based; details: human, hek293, 72 h
Outline: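 HEK-293 cells were plated at 20,000 per well in DMEM with 10% FCS. After 24 h, half-log compound dilutions starting at 200 µM were added. Cells were cultured for 72 h, and viability was read by Alamar blue fluorescence. CC50 values were fitted from the curves.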

[4] = Inhibition of K18PL tau protein aggregation by orthogonal sedimentation based SDS-PAGE relative to control; details: concentration not given here
Plasma [5] = experiment: Drug level in plasma of B6C3F1 mouse at 5 mg/kg, ip by LC-MS/MS analysis; type: ADME, organism-based; set-up: dose 5 mg/kg, route intraperitoneal; details: in vivo; outline: as §1
[6] = Ratio of drug level from brain to plasma of B6C3F1 mouse at 5 mg/kg, ip by LC-MS/MS analysis; type: ADME, organism-based; set-up: dose 5 mg/kg, route intraperitoneal; outline: as §1
[7] = Oral bioavailability in B6C3F1 mouse at 5 mg/kg; type: ADME, organism-based; details: in vivo
Outline: (§2)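 Mice were dosed by oral gavage at 5 mg/kg. […] Bioavailability was obtained by comparing plasma AUC after oral dosing with AUC after 2 mg/kg i.v.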

[8] = AUC (0.5 to 16 hrs) in brain of B6C3F1 mouse at 2 mg/kg, iv; type: ADME, organism-based; set-up: time upper 16 hr, time lower 0.5 hr, dose 2 mg/kg, route intravenous
Outline: (§3)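 Female B6C3F1 mice, two months old, given 2 mg/kg i.v., three mice per time point at 0.5, 1, 2, 4, 8 and 16 h. Brain hemispheres were homogenized in 10 mM ammonium acetate pH 5.7, and plasma was taken from EDTA blood. Both were extracted with acetonitrile and measured by LC-MS/MS (MRM) against spiked standard curves at 4–4000 ng/mL.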

[9] = Ratio of drug level from brain to plasma of B6C3F1 mouse at 2 mg/kg, iv; type: ADME, organism-based; set-up: dose 2 mg/kg, route intravenous; details: read-out: BPR; outline: as §3
[10] = AUC (0.5 to 16 hrs) in plasma of B6C3F1 mouse at 5 mg/kg, po; type: ADME, organism-based; set-up: time 0.5-16 hr, dose 5 mg/kg, route oral; outline: as §2
Plasma [11] = experiment: Elimination half life in plasma of B6C3F1 mouse at 2 mg/kg, iv; type: ADME, organism-based; set-up: dose 2 mg/kg, route intravenous; details: in vivo
Outline: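 Female B6C3F1 mice received 2 mg/kg i.v., three per time point. Plasma levels were measured by LC-MS/MS with 1/x-weighted calibration, averaging triplicate injections. Half-life was derived from the elimination rate constant, taken as the slope of ln plasma concentration against time over the 4, 8 and 16 h points.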

[12] = AUC (0.5 to 16 hrs) in plasma of B6C3F1 mouse at 2 mg/kg, iv; type: ADME, organism-based; set-up: time upper 16 hr, time lower 0.5 hr, dose 2 mg/kg, route intravenous; outline: as §3

CN(C)C(=O)c1nn(-c2ccc(Cl)cc2)c(=O)c2c(N)scc12
inhibition [1]: 69%
solubility kinetic [2]: 32 µM (≈ 11.2 µg/mL)
inhibition (Homo sapiens): inactive
Drug uptake (Brain): 14 ng/g
inhibition [3]: 75%
Activity (HEK293): Non-toxic
inhibition [4]: 69%
Drug uptake (Plasma [5]): 30 ng/mL

CC(C)NC(=O)c1nn(-c2ccc(Br)cc2)c(=O)c2c(N)scc12
inhibition [1]: 55%
solubility kinetic [2]: 13 µM (≈ 5.29 µg/mL)
inhibition (Homo sapiens): inactive
Drug uptake (Brain): 641 ng/g
inhibition [3]: 85%
Activity (HEK293): Non-toxic
inhibition [4]: 58%
Drug uptake (Plasma [5]): 316 ng/mL

CC(C)OC(=O)c1nn(-c2ccc(Cl)cc2)c(=O)c2c(N)scc12
inhibition [1]: 61%
BPR [6]: 5.2
solubility kinetic [2]: 32 µM (≈ 11.6 µg/mL)
inhibition (Homo sapiens): inactive
Drug uptake (Brain): 436 ng/g
inhibition [3]: 79%
Activity (HEK293): Non-toxic
inhibition [4]: 44%
Drug uptake (Plasma [5]): 84 ng/mL

CCN(C)C(=O)c1nn(-c2ccc(Cl)cc2)c(=O)c2c(N)scc12
inhibition [1]: 58%
solubility kinetic [2]: 80 µM (≈ 29 µg/mL)
inhibition (Homo sapiens): inactive
Drug uptake (Brain): 122 ng/g
inhibition [3]: 75%
Activity (HEK293): Non-toxic
inhibition [4]: 62%
Drug uptake (Plasma [5]): 138 ng/mL

Nc1scc2c(C(=O)O)nn(-c3ccc(Cl)cc3)c(=O)c12
inhibition [1]: 62%
solubility kinetic [2]: > 200 µM
inhibition (Homo sapiens): inactive
Drug uptake (Brain): 121 ng/g
inhibition [3]: 84%
Activity (HEK293): Non-toxic
inhibition [4]: 79%
Drug uptake (Plasma [5]): 5230 ng/mL

CNC(=O)c1nn(-c2ccc(Cl)cc2)c(=O)c2c(N)scc12
inhibition [1]: 61%
solubility kinetic [2]: 13 µM (≈ 4.35 µg/mL)
inhibition (Homo sapiens): inactive
Drug uptake (Brain): 34 ng/g
inhibition [3]: 78%
Activity (HEK293): Non-toxic
inhibition [4]: 68%
Drug uptake (Plasma [5]): 70 ng/mL

CC(C)NC(=O)c1nn(-c2ccc(Cl)cc2)c(=O)c2c(N)scc12
inhibition [1]: 45%
solubility kinetic [2]: 32 µM (≈ 11.6 µg/mL)
inhibition (Homo sapiens): inactive
Drug uptake (Brain): 1100 ng/g
inhibition [3]: 83%
Activity (HEK293): Non-toxic
inhibition [4]: 65%
Drug uptake (Plasma [5]): 499 ng/mL

Nc1scc2c(C(=O)NC3CC3)nn(-c3ccc(Cl)cc3)c(=O)c12
bioavailability [7]: 70%
inhibition [1]: 58%
AUC(0-t) [8]: 469 ng·h/mL
solubility kinetic [2]: 32 µM (≈ 11.5 µg/mL)
Kp [9]: 1.58
inhibition (Homo sapiens): inactive
Drug uptake (Brain): 1299 ng/g
AUC(0-t) [10]: 526 ng·h/mL
beta t1/2 (Plasma [11]): >= 2.5 hr
inhibition [3]: 83%
Activity (HEK293): Non-toxic
inhibition [4]: 69%
AUC(0-t) [12]: 297 ng·h/mL
Drug uptake (Plasma [5]): 823 ng/mL

CCOC(=O)c1nn(-c2ccc(Cl)cc2)c(=O)c2c(N)scc12
inhibition [1]: 48%
solubility kinetic [2]: 13 µM (≈ 4.55 µg/mL)
inhibition (Homo sapiens): inactive
Drug uptake (Brain): 67 ng/g
inhibition [3]: 71%
Activity (HEK293): Non-toxic
inhibition [4]: 70%
Drug uptake (Plasma [5]): 20 ng/mL

CCNC(=O)c1nn(-c2ccc(Cl)cc2)c(=O)c2c(N)scc12
inhibition [1]: 87%
solubility kinetic [2]: 32 µM (≈ 11.2 µg/mL)
inhibition (Homo sapiens): inactive
Drug uptake (Brain): 886 ng/g
inhibition [3]: 84%
Activity (HEK293): Non-toxic
inhibition [4]: 94%
Drug uptake (Plasma [5]): 500 ng/mL
